Screens as filed in PubChem BioAssay.
The entries come from a sample that favours hits as a whole.
XBP1 UPR activ: activators of adaptive arm of unfolded protein response (XBP1); CHO-XBP1 luciferase reporter, IRE1-XBP1 UPR activation, luminescence; percent of tunicamycin response, DMSO as zero; activation, % at 20 µM; actives 0.33% (n = 330,000); AID 463104;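 active = versus positive control, 20 µM dose yields 30% or more activation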
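Material: IRE1-XBP1 luciferase reporter CHO line / Quantity: one thousand reporter cells per well / Buffer or medium: F12 with 10% serum / Compound: 20 µM single concentration, DMSO 1% / Times: 6 h treatment, 37 °C / Detection: Steady-Glo luciferase glow luminescence, 10 min after reagent addition / Benchmarks: tunicamycin high, DMSO low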
UPR CHOP act: apoptotic UPR (CHOP) activation | CHO-CHOP luciferase reporter, luminescence; percent of tunicamycin response over DMSO baseline | activation, % at 10 µM | actives 0.34% (n = 330,000);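 active = at 10 µM dose, activation of 40% or more, normalized to positive control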
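measured by = luciferase luminescence | assay system = CHO-CHOP cells, stable luciferase reporter of PERK-eIF2a-CHOP signalling | amount = 500 reporter cells seeded per well | timing = 6 h compound exposure at 37 °C after overnight seeding | controls = positive tunicamycin 10 µg/mL, negative DMSO alone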
NOD2 RIPK2 PPI: inhibitors of human NOD2-RIPK2 interaction; actives 0.38% (n = 360,000); CHO BLA complementation NOD2-RIPK2, CCF4 ratio; AID 624267; inhibition, % at 4.98 µM; in the data active = inhibition above about 21%
TLR9-MyD88 block: inhibitors of human TLR9-MyD88 binding | Q9NR96+Q99836 | CHO BLA complementation TLR9-MyD88, CCF4 FRET ratio | inhibition, % at 4.98 µM | actives 0.21% (n = 340,000);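 active = inhibition above the mean over all tested compounds plus 3 SD, cut at about 21% in these data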
TLR4 MyD88 comp: inhibitors of human TLR4-MyD88 binding; AID 861; HeLa CL3-4 TLR4/MyD88 BLA complementation, FRET ratio; inhibition, % at 8.4 µM; actives 0.18% (n = 200,000); O00206+Q99836; in the data active = inhibition above about 25%
Target sequence (O00206 whole entry, looked up): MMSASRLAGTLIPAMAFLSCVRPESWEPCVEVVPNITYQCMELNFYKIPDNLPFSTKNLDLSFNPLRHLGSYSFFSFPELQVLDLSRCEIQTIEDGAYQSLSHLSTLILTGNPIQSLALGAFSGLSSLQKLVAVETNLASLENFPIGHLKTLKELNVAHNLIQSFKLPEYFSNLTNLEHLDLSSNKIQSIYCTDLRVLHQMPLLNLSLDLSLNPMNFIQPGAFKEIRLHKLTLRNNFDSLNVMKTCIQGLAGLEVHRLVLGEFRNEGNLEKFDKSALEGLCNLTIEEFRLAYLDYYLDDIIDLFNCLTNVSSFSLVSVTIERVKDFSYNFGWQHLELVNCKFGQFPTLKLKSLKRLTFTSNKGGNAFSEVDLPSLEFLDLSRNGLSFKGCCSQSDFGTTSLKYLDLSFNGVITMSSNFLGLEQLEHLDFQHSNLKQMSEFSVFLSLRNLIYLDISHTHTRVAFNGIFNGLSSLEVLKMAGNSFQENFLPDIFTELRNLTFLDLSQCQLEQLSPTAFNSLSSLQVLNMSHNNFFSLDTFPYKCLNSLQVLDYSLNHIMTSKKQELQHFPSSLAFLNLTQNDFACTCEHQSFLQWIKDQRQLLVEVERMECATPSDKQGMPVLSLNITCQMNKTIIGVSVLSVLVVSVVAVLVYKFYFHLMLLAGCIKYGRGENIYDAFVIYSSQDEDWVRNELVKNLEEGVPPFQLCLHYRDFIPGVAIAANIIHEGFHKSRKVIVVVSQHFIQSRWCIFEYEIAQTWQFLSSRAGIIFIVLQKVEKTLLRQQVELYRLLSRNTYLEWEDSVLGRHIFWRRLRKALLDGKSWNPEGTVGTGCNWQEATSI
Target sequence (Q99836 whole entry, looked up): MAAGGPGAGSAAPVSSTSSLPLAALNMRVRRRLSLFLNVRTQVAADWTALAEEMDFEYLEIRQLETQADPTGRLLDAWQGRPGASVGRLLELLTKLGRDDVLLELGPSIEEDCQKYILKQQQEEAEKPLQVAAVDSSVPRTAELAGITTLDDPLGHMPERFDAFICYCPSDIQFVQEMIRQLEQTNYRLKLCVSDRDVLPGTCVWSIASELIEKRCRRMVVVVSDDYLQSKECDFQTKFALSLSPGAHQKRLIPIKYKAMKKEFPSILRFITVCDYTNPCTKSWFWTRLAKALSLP
CHOP inhibitor: blocks CHOP induction under ER stress; CHO-K1 CHOP-promoter luciferase, tunicamycin-induced, 15-18 h; inhibition, % at 10 µM; actives 3.8% (n = 220,000);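 active = compounds that reduced the stress-induced luciferase reporter signal by more than about 70% of percent inhibition, limit read from the data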
Numbers stand for hits; 0 = inactive; - = not tested or not shown.

SMILES	XBP1 UPR activ	UPR CHOP act	NOD2 RIPK2 PPI	TLR9-MyD88 block	TLR4 MyD88 comp	CHOP inhibitor
O=C(CCN1C(=O)/C(=C/c2ccccc2Cl)SC1=S)Nc1ccccc1C(=O)O	0	0	0	0	-	-
N#C/C(=C\Nc1ccc2c(c1)OCCO2)c1nc2ccccc2[nH]1	0	0	0	0	0	74
O=C1C=C(N(CCO)Cc2ccccc2)c2ccccc2C1=O	-	-	0	0	0	89.4
O=C(CSc1nnc(COc2ccccc2Cl)o1)NC(=O)NC1CCCC1	0	0	0	0	0	79
Cn1cc(SCC(=O)Nc2nc3ccccc3s2)c2ccccc21	0	0	0	0	0	71
O=C(CSc1cccc(C(F)(F)F)c1)NC(=O)NCc1ccco1	0	0	0	0	0	82.2
O=[N+]([O-])c1nn(-c2ccc3c(c2)OCCO3)n(O)c1=NCc1ccccc1Cl	0	0	0	0	0	0
O=C(COc1c(F)c(F)c(C(F)(F)F)c(F)c1F)Nc1ccc(N2CCOCC2)c(Cl)c1	0	0	0	0	0	84.9
Fc1ccc(Oc2nccc(-c3ccc(Cl)cc3)n2)cc1	0	0	0	0	0	81.0
COc1ccc(NC(=O)COC(=O)CCCOc2ccc(Cl)cc2Cl)cc1Cl	0	0	0	0	0	0
CCCc1cc(-c2nc(N)ncc2-c2csc(C)n2)c(O)cc1OC	0	0	0	0	0	0
Cc1ccc(OCC(=O)O/N=C(\N)Cc2ccc(Cl)cc2)cc1	0	0	0	0	0	77
O=C(Nc1cccc(F)c1)OC(CN1CCCCC1)C(F)(F)F (stereo not drawn)	0	0	0	0	0	0
C=CCNC(=O)COC(=O)C1CCN(S(=O)(=O)c2ccc3c(c2)OCCO3)CC1	0	0	0	0	-	-
Cc1oc2ccc(O)c(CN3CCOCC3)c2c1C(=O)c1ccc(Cl)cc1	0	0	0	0	0	71
O=[N+]([O-])c1ccc(Nc2c3ccccc3nc3ccccc23)cc1	0	0	0	0	0	0
FC(F)(F)c1cccc(N2CCN(c3ccc4nnc(-c5ccccc5)n4n3)CC2)c1	0	0	0	0	0	85
Cc1cc2occ(CC(=O)Nc3nnc(C4CC4)s3)c2cc1C	0	0	0	0	0	90
CCOc1ccc(NC(=NCc2ccc3c(c2)OCO3)SC2CC(=O)N(c3ccc(C(=O)O)cc3)C2=O)cc1 (stereo not drawn)	0	0	0	0	0	0
Cc1ccc(N/N=C2\CC(=O)c3ccccc32)cc1Cl	96	49	-	-	0	0
Cc1ccc(-c2nc(SCC(N)=O)c(C#N)c3c2CCCC3)cc1	0	0	0	0	0	83
Cc1ccc(S(=O)(=O)N(CC(=O)N2CCOCC2)c2ccc(C(C)C)cc2)cc1	0	0	0	0	-	-
COc1cccc(-c2c(-c3cc(OC)cc(OC)c3)n(C)c3ccc(-c4cnc(OC)nc4)cc23)c1	0	0	0	0	-	-
Cc1ccc(/C(O)=C/C(=O)C(=O)NNC(=O)C(O)(c2ccccc2)c2ccccc2)cc1	0	0	0	0	0	85
Cc1cc2c(cc1C)-c1nnnn1C(N1CCCCC1)C(=O)N2 (stereo not drawn)	-	-	0	-	-	-
SMILES	XBP1 UPR activ	UPR CHOP act	NOD2 RIPK2 PPI	TLR9-MyD88 block	TLR4 MyD88 comp	CHOP inhibitor
CC(C)(C)c1nc(NCCO)c2nnn(Cc3ccccc3)c2n1	0	0	0	0	-	-
COC(=O)Cn1c2ccc(OC)cc2c2nc3ccccc3nc21	0	0	0	0	0	0
COc1ccc(CNC(=O)Cn2c(=O)n(CC(=O)N3CCCCC3)c(=O)c3sccc32)cc1	0	0	0	0	-	-
Cc1ccccc1C(=O)Nc1ccccc1N1CCCCC1	0	0	0	0	0	88
O=C(NCc1ccccc1)N1CCN(c2ccc(Cl)c(Cl)c2)CC1	0	0	0	0	0	76
Cc1[nH]c2ccccc2c1C(=O)CSc1nc2ncc(Cl)cc2[nH]1	0	0	0	0	0	86
CC(=O)c1cccc(NS(=O)(=O)c2ccc(N/C=C/C(=O)c3ccc(F)cc3)cc2)c1	0	0	0	0	0	83
O=C(CCSc1ccccc1)NC1CCCCCC1	0	0	0	0	0	0
O=C(COc1ccccc1Br)Nc1ccc2c(c1)OCCCO2	0	0	0	0	-	-
C[C@]12c3[nH]c4ccccc4c3CCN1C(=O)C(CC(=O)NCCN1CCOCC1)C[C@@H]2C(=O)N1CCOCC1 (stereo partly drawn)	0	0	0	0	-	-
Oc1c(C(c2cccs2)N2CCN(c3ccccc3)CC2)ccc2cccnc12 (stereo not drawn)	0	87	-	-	0	99
Nc1c(C(=O)C2CC2)sc2nc(-c3ccccc3)cc(C(F)(F)F)c12	0	0	0	0	0	0
COC(=O)N=Nc1c(O)[nH]c2ccc(Br)cc12	0	0	0	0	-	0
CC(O)CNc1nc2c(c(=O)n(Cc3ccc(Cl)c(Cl)c3)c(=O)n2C)n1C (stereo not drawn)	0	0	0	0	-	78
CC(C)CSc1oc(-c2ccco2)nc1S(=O)(=O)c1ccccc1	0	0	0	0	-	0
Cc1cccc(C(=O)Nc2c(C(=O)N(C)C)cnn2-c2ccccc2)c1	0	0	0	0	-	-
CCc1cc(-c2nc(N)ncc2-c2csc(C)n2)c(O)cc1OC	0	0	0	0	0	0
COCCNC(=O)c1cccc(Nc2nc(-c3ccccc3)c3cc(Cl)ccc3n2)c1	0	0	0	0	0	82
C=C(C)COc1ccc2c3c(c(=O)oc2c1OCC(=C)C)CCC3	0	0	0	0	0	73.2
COc1ccc(NC(=S)Nc2cc(-c3ccccc3)[nH]n2)cc1Cl	0	0	0	0	0	78
COc1ccc2[nH]c3c(=O)n(N)c(=O)[nH]c3c2c1	0	0	0	0	-	-
O=C(NNC(=O)c1cccc(S(=O)(=O)N2CCN(c3ccccc3)CC2)c1)c1ccc(Cl)cc1	0	0	0	0	0	83
COc1cc(OC)c(OC)cc1C#N	0	0	0	0	0	0
Cc1cc(C)n(-c2cc(N3CCN(C(=O)c4ccc(C(C)(C)C)cc4)CC3)ccc2[N+](=O)[O-])n1	0	0	0	0	0	73
C=CCNc1nc(N)c(C(=C(C#N)C#N)c2ccc(Br)cc2)s1	0	0	0	0	0	81
SMILES	XBP1 UPR activ	UPR CHOP act	NOD2 RIPK2 PPI	TLR9-MyD88 block	TLR4 MyD88 comp	CHOP inhibitor
O=C(CSc1nnc(COc2ccc(Cl)cc2)o1)OC1CCCCC1	0	0	0	0	0	74
CCN1C(=O)[C@@H]2Cc3c([nH]c4ccccc34)C(c3cc(OC)c(OC)c(OC)c3)N2C1=S (stereo partly drawn)	0	0	0	0	-	-
O=C1CC(c2cccc(Cl)c2)c2cc3c(cc2N1)CCC3 (stereo not drawn)	0	0	0	0	0	86
O=C(CN1CCOCC1)Nc1ccc2c(c1)CCC2	0	0	0	0	-	0
CSc1nc2c(cc1C#N)CCC2	0	0	0	0	-	0
c1ccc(-c2nc(-c3cccs3)[nH]c2-c2ccccc2)cc1	0	0	0	0	0	74
